# Data published in PubChem BioAssay AID624466 (The Scripps Research Institute Molecular Screening Center, 2012).
# Among all 360,000 compounds or so, about 5,400 (1.5%) were called active. This excerpt belongs to a sample that is enriched for actives. Values without a mark were called inactive.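 How the source made its calls: active means inhibition above a per-plate cutoff, the mean inhibition of test compounds on that plate plus 3 SD (cut at about 49% in these data); inactive means the rest.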
# Target: Trace amine-associated receptor 1 (Homo sapiens) (UniProt Q96RJ0)
# Assay: human TAAR1 antagonists, primary screen, Fluo-8 calcium fluorescence, CHO RD-HGA16 cells (AID 624466);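 further: 0% = DMSO plus EC80 beta-PEA response and 100% = DMSO alone without agonist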
# Conditions: CHO RD-HGA16 TAAR1, Fluo-8 calcium fluorescence, antagonist; at 3 µM; stronger effect = higher value
# How it was run: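 Test system – hTAAR1-expressing CHO RD-HGA16 cells, Gα16-coupled · Reagent – β-PEA at EC80 concentration, post-compound challenge · Compound dosing – 3 µM, single point · Timing – 140 s kinetic read after compound, 140 s after agonist · Detection – Fluo-8 intracellular calcium dye fluorescence, real-time kinetic reads · Control set – DMSO and EC80 PEA controls · Repeats – n of 1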
# Chain of Trace amine-associated receptor 1 (Homo sapiens) (Q96RJ0 whole entry, looked up): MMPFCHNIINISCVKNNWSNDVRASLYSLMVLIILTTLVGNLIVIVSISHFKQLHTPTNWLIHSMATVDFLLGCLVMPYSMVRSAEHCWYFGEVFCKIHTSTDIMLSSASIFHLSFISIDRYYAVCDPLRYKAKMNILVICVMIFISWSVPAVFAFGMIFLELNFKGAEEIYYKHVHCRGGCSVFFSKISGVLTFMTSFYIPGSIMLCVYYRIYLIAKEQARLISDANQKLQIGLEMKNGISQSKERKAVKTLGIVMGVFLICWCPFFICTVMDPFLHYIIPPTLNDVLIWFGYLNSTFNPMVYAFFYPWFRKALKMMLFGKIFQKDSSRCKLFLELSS
row,Structure (SMILES),inhibition
1,COC(=O)C1=C(C)N(Cc2ccc(F)cc2)C(=S)NC1c1cccc(Cl)c1 (stereo unspecified),64.3% (active)
2,CCCc1cc(C(=O)Nc2ccc(C(=O)OC)cc2)cs1,50.5% (active)
3,CC(C)[C@H]1COCCS(=O)(=O)N1Cc1ccccc1-c1cccc2c1sc1ccccc12,-54.8%
4,CC(=O)N1C[C@@H](CO)[C@@H](N(C)C(=O)C(C)(C)C)C[C@H]1c1ccccc1Br,-17.9%
5,COc1ccc(-c2[nH]ncc2CN(C)Cc2cccnc2)c(F)c1,-6.76%
6,O=C(Nc1ccccc1)N1CCN(C2c3ccccc3-c3ccccc32)CC1,3.75%
7,CCc1cccc2c3c([nH]c12)C(CC)(CC(=O)O)OCC3 (stereo unspecified),-11.8%
8,Cc1ccnc(NC(=O)C2CCN(S(=O)(=O)c3c(C)c(C)cc(C)c3C)CC2)c1,50% (active)
9,COc1ccc(S(=O)(=O)N2CCOC2CNC(=O)C(=O)NCc2ccncc2)cc1C (stereo unspecified),-15.9%
10,NC(N)=N/N=C/c1ccc(OCc2ccc(Cl)cc2Cl)cc1,73.3% (active)
11,Cc1nc(N2CCN(c3ccccn3)CC2)c2c(C)c(C(=O)Nc3ccc(F)cc3)sc2n1,58% (active)
12,CNC(=O)CSc1nnc(CCc2ccccc2)n1-c1ccccc1,10.8%
13,CC(C)(C)OC(=O)N1CCC(NC(=O)c2[nH]cnc2C(=O)N[C@@H](Cc2ccccc2)C(=O)OCc2ccccc2)CC1,35.6%
14,Cc1cccc(C(=O)Nc2ccc3c(c2)C(=O)N(CC(C)C)C3=O)c1,16.9%
15,O=C(Nc1ccccn1)C1CCN(S(=O)(=O)c2ccccc2)CC1,0.4%
16,O=C(NN1C(=O)C2C3C=CC(C4CC34)C2C1=O)c1ccc(Cl)cc1 (stereo unspecified),1.86%
17,CN(CC(=O)Nc1c(Cl)cccc1Cl)C(=O)CNC(=O)C1CCCCC1,-8.13%
18,COc1ccc(SSc2ccc(OC)cc2C(=O)O)c(C(=O)O)c1,-9.02%
19,OC(CN=c1sc2ccccc2n1CC(O)COc1ccccc1)COc1ccccc1 (stereo unspecified),67.2% (active)
20,COc1ccc(CN(C)C(=O)Cc2c[nH]c3ccccc23)c(OC)c1OC,4.63%
21,Cc1nc(SCC(=O)c2ccccc2)c([N+](=O)[O-])[nH]1,8.14%
22,CCOC(=O)N1CCN(C(=O)C[C@@H]2C[C@@]3(C(=O)OC)CC(C)(C)CC=C3N(Cc3ccco3)C2=O)CC1,-19%

row,Structure (SMILES),inhibition
1,CC1CCN(C(=O)c2ncn3c2C(=O)N[C@@H](C)C3)CC1,-2.44%
2,COc1ccccc1N1CCN(C(=O)c2cn(-c3ccccc3)nc2-c2cccnc2)CC1,22.2%
3,COc1ccccc1CCNS(=O)(=O)c1cn(C)nc1C,-36.9%
4,CCn1cc(/C=C2/SC(=S)NC2=O)c(C)n1,-4.35%
5,Cc1ccc(N(C(=O)CC2NC(=O)NC2=O)C2(C(=O)NC3CCCC3)CCCCC2)cc1 (stereo unspecified),-7.81%
6,Cc1ccc(C)c(N2CCN(C(=O)CCCCCn3c(=S)[nH]c4ccc(N5CCOCC5)cc4c3=O)CC2)c1,75% (active)
7,CCOc1ccc(NC(=O)N(CC(C)C)CC(C)C)cc1,-6.6%
8,O=C(NCCc1ccc(F)cc1)c1ccc(S(=O)(=O)N2CCCCC2)cc1,-0.8%
9,COc1ccc(CNC(=O)C(c2ccc(O)cc2)N(Cc2ccco2)C(=O)c2snc(C(N)=O)c2N)cc1 (stereo unspecified),65% (active)
10,COc1ccc(-c2cc(C(=O)N(C)CC(=O)Nc3ccccc3Cl)c3ccccc3n2)cc1OC,73.2% (active)
11,O=C(c1ccc(C(F)(F)F)cc1)N1CCC(=O)N([C@H](COCc2ccccc2)Cc2ccccc2)CC1,14.8%
12,O=C(O)c1ccc(NC(=O)c2cn(-c3ccccc3)nc2-c2ccc(Cl)cc2)cc1,73.7% (active)
13,COC1(C2=NCCN2)COc2ccccc2O1 (stereo unspecified),-15.3%
14,O=C(CN1C(=O)c2cccnc2Oc2ccc(Cl)cc21)NCCc1ccccc1,12.2%
15,O=C(CCNC(=O)Cn1ccc2ccccc2c1=O)NCCC1=CCCCC1,-24.7%
16,CC(C)(C)C1CCC(=O)N2CCC[C@]2(c2ccccc2)C1 (stereo partly specified),-2.31%
17,CCCCNc1ccc(C(=O)Nc2cccc(C)n2)cc1[N+](=O)[O-],24.1%
18,C[C@@H]1CN([C@H](C)CO)S(=O)(=O)c2ccc(C#C[C@@H](C)O)cc2O[C@@H]1CN(C)Cc1ccc(-c2ccccc2)cc1,-12.7%
19,CCc1c(-c2ccccc2OC)ncn1CCc1ccccc1OC,14.3%
20,O=C(N/N=C/c1ccc(Cl)c(Cl)c1)c1ccc2nc[nH]c2c1,63.3% (active)
21,CCN1CCN(c2nc(Nc3cc(OC)ccc3OC)nc(Nc3cc(OC)ccc3OC)n2)CC1,-14.1%
22,COc1cccc(/C=C(/CC(=O)Nc2ccc(N3CCOCC3)cc2)c2nc3ccccc3s2)c1,-10.9%

row,Structure (SMILES),inhibition
1,COC(=O)C1=C(C(=O)OC)C2C=C(C(C)C)C1C(=O)C2(C)O (stereo unspecified),-37.3%
2,Cc1cc(Br)cn2c(Cc3ccccc3C(F)(F)F)c(-c3ccc(C#N)cc3)nc12,3.16%
3,Cc1ccc2nc(-c3ccc(CN4CCC(n5cc(-c6ccccc6)[nH]c5=O)CC4)cc3)c(-c3ccccc3)nc2c1,14.1%
4,O=S(=O)(c1cccs1)N1CCCc2nc(-c3ccc(Br)cc3)ccc21,58% (active)
5,NC(=O)c1nsc(C(=O)N(CC(=O)NCc2ccc(F)cc2)Cc2ccco2)c1N,10.2%
6,COCCNC(=S)N(C)[C@H]1C[C@H]2c3[nH]c4ccccc4c3CCN2C[C@H]1[C@H](C)O,-4.21%
7,COc1ccc2[nH]cc(/C=C(/C#N)S(=O)(=O)c3ccccc3)c2c1,51% (active)
8,Cc1ccc2c(c1)N(CC(=O)NCCCN1CCCCC1)C(=O)c1cccnc1O2,-18.1%
9,CCc1ccc2oc(-c3ccc(N)cc3)nc2c1,8.65%
10,COc1ccc(/C=C/C(=O)c2c(O)cc(OC)cc2OC)cc1,1.09%
11,Cc1cccc(C)c1NC(=O)CNC(=O)C1CCCC1,100% (active)
12,CC(=O)C[C@@H]1OC[C@H](C)N1S(=O)(=O)c1ccc(C)cc1,-22.5%
13,CCOc1ccc(N(C)S(=O)(=O)c2cnc[nH]2)cc1,-13.2%
14,O=C(Nc1ccc2ccccc2c1)/C(=C\c1ccc2c(c1)OCO2)NC(=O)c1ccco1,12.7%
15,CCCCNC(=O)CSc1nc2ccc(NC(=O)CSc3nnc(N)s3)cc2s1,14.2%
16,Cc1cccc(N(C)C(=O)CN2C(=O)COc3ccc(S(=O)(=O)N4CCCCCC4)cc32)c1,28.5%
17,Cc1cc(C(=O)N2CCN(c3ccccn3)CC2)c(C)o1,1.13%
18,COc1cc(OC)nc(N/N=C(\c2ccccc2)c2ccncc2)n1,5.98%
19,COc1ccc(OC)c(C(=O)NC2CCCc3c2cnn3-c2cc(C)cc(C)c2)c1 (stereo unspecified),-17.8%
20,COC(=O)C1(C(=O)OC)C[C@H](c2ccccc2)N(Cc2ccccc2OC)[C@@H]1c1ccccc1,-23.2%
21,COc1ccc(CCNC(=O)COC(=O)Cc2ccccc2F)cc1,-11.5%
22,C(#CCN1CCOCC1)CCCN1CCOCC1,-21.3%

row,Structure (SMILES),inhibition
1,Cn1nnc(NC(=S)NC(=O)c2ccccc2)n1,-35%
2,C/C=N/N(c1ccccc1)c1ccccc1,-13.2%
3,O=S1(=O)c2c(cccc2N2CCCCC2)O[C@H](COCc2ccccc2)CN1C1CC1,51.8% (active)
4,O=c1onc(-c2c(F)cccc2F)n1-c1ccccc1Cl,4.53%
5,COc1cc(OC)c(N2CC(C(=O)Nc3cc(Cl)ccc3N3CCOCC3)CC2=O)cc1Cl (stereo unspecified),6.19%
6,O=[N+]([O-])c1ccc(N=NNc2ccc([N+](=O)[O-])cc2)cc1,-6.71%
7,CCOC(=O)[C@]12CCC=C1N(Cc1ccccc1)C(=O)[C@H](CC(=O)N1CCCC1)C2,-13.9%
8,CCCCn1nc(C(=O)Nc2cccc(C(=O)NC3CC3)c2)c2ccccc2c1=O,48.7% (active)
9,Cn1nccc1C(=O)NC1CCCc2c1cnn2-c1ccc(F)cc1F (stereo unspecified),4.98%
10,COc1ccc(C(=O)NC(C)CCc2ccccc2)c(OC)c1 (stereo unspecified),-22.5%
11,C[C@@H]1ON(C)[C@H]2C[C@H]3c4cc(N5CCOCC5)ccc4CCN3C[C@@H]12,-3.17%
12,CC(C)CCNc1nc(N2CCCC2)c2c(c1C#N)CCN(C)C2,-24.7%
13,Clc1ccc2nc(-c3ccccc3)nc(C(Cl)Cl)c2c1,2.4%
14,COC(=O)c1ccc(C23CC4(C2)[C@H](CN(Cc2cccnc2)[C@@H]4c2ccccc2)C3c2ccc(Cl)nc2)cc1 (stereo partly specified),34.6%
15,CC(C)C[C@H]1CNC(=O)C(=O)N1C[C@H]1CCCN1C[C@H](Cc1ccc(O)cc1)N1C[C@H](CC(C)C)N(CC2CCCCCC2)C(=O)C1=O,6.77%
16,Cc1cc(Nc2ccc(Br)cc2F)n2ncnc2n1,-22.8%
17,CCN1CCN(CCNC(=O)c2ccc(/C=C3/Sc4ccccc4N(Cc4cccc(C)c4)C3=O)cc2)CC1,61.5% (active)
18,C=C1C(=O)OC2C1CCC(C)=CCCC1(C)OC21 (stereo unspecified),-17.7%
19,CCOc1ccc(N(CC(=O)OC)S(=O)(=O)c2c(C)noc2C)cc1,1.95%
20,O=C(O)C1CCCN1S(=O)(=O)c1ccc(Br)cc1 (stereo unspecified),-6.42%
